Assay results published in ChEMBL document CHEMBL3585262, “(-)-α-Bisabolol, a Promising Oral Compound for the Treatment of Visceral Leishmaniasis” (J Nat Prod, 2015).
pIC50: −log10 of the molar value. Activity calls are given as the source filed them. No cut-off for these calls is given here.

How the values were obtained:
Leishmania infantum [1] = assay: Antileishmanial activity against Leishmania infantum promastigotes infected in Balb/c mouse assessed as reduction parasite load in spleen at 50 mg/kg, po dosed daily starting 28 days after infection for 14 days by real-time PCR relative to control
Mus musculus [2] = assay: Toxicity in Balb/c mouse assessed as changes in plasma biochemical changes at 50 and 200 mg/kg, po; details: in vivo
[3] = (§1) Selectivity index, ratio of CC50 for mouse L929 cells to IC50 for Leishmania donovani MHOM/IN/00/LEM138; format: functional
Mus musculus [4] = assay: Toxicity in Balb/c mouse assessed as histological changes at 50 mg/kg, po; details: in vivo
Leishmania infantum [5] = assay: Antileishmanial activity against Leishmania infantum promastigotes infected in Balb/c mouse assessed as reduction parasite load in liver at 50 mg/kg, po dosed daily starting 28 days after infection for 14 days by real-time PCR relative to control
Leishmania infantum [6] = assay: Antileishmanial activity against Leishmania infantum promastigotes infected in Balb/c mouse assessed as parasite load in spleen at 200 mg/kg, po dosed daily starting 28 days after infection for 14 days by real-time PCR
[7] = Cytotoxicity against mouse L929 cells assessed as survival rate at 500 uM after 72 hrs by trypan blue assay; format: cell-based; details: read-out: Survival
Method in brief: (§2)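 Trypan Blue exclusion assay. BMDM (4 × 10^5/well) or L929 fibroblasts (5 × 10^4/well) incubated 72 h with 25–1000 μM compound, with DMSO diluent controls. Cells then mixed 1:1 with 0.4% Trypan Blue and live and dead cells counted in a hemocytometer. Survival ratio calculated against controls at each concentration.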

Mus musculus [8] = assay: Toxicity in ICR (CD1) mouse at 1000 mg/kg, po; format: organism-based; details: in vivo
Method in brief: (§3)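 Mice were given daily oral doses of 50, 200 or 1000 mg/kg in olive oil for 14 days, alongside a noninfected healthy reference group. Animals were weighed weekly and checked for stress, pain, cutaneous signs and diarrhea. After sacrifice, spleen and liver were weighed, plasma biochemical and enzymatic values were assessed, and tissue sections were examined by light microscopy.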

Mus musculus [9] = assay: Toxicity in ICR (CD1) mouse assessed as histological changes at 200 mg/kg, po; format: organism-based; details: in vivo
Method in brief: as §3

Mus musculus [10] = assay: Toxicity in Balb/c mouse assessed as changes in plasma enzymatic changes at 50 and 200 mg/kg, po; details: in vivo
Leishmania amazonensis = assay: Antileishmanial activity against Leishmania amazonensis MHOM/BR/76/MA-76 intracellular amastigotes infected in BALB/c mouse peritoneal macrophages incubated for 24 hrs by Giemsa staining based light microscopy; format: functional, organism-based; details: MHOM/BR/76/MA-76, 24 h
[11] = Cytotoxicity against human skin fibroblast cells; format: cell-based
[12] = (§4) Cytotoxicity against mouse L929 cells after 72 hrs by trypan blue assay; format: cell-based; details: L929 cells
Method in brief: (§5)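 L929 fibroblasts were plated at 5 × 10^4/well in RPMI-1640 with 10% FBS at 37 °C, 5% CO2. They were exposed to 25–1000 μM compound, with diluent controls, for 72 h. Cells were mixed 1:1 with 0.4% trypan blue and live and dead cells counted in a hemocytometer. Survival was expressed relative to controls and CC50 approximated.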

Leishmania donovani [13] = assay: Antileishmanial activity against Leishmania donovani MHOM/IN/00/LEM138 infected in mouse BMDM cells assessed as reduction in intracellular amastigotes after 48 hrs; format: functional, organism-based
Method in brief: (§6)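 Bone-marrow-derived macrophages from ICR (CD-1) mice, differentiated with L929-conditioned medium, plated 4 × 10^6 per well on coverslips and allowed to adhere 1 day. Infected with stationary-phase promastigotes at 10:1 parasite/macrophage, then exposed to 25–1000 μM for 48 h (0.5% DMSO). Giemsa-stained, infection percentage counted by microscopy. IC50 from linear regression of infection reduction; at least triplicate.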

Leishmania infantum [14] = assay: Antileishmanial activity against Leishmania infantum MHOM/ES/2007/DP532JFJ infected in mouse BMDM cells assessed as reduction in infection at 150 uM after 48 hrs; format: functional
Method in brief: (§7)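 Mouse bone-marrow macrophages were differentiated with L929-conditioned medium and plated with coverslips. They were infected with stationary-phase promastigotes at a 10:1 parasite:macrophage ratio. Compound (25–1000 μM, 0.5% DMSO) was added for 48 h, at least in triplicate. Cells were Giemsa-stained and the percentage infected (≥1 amastigote) was counted by microscopy. Reduction was calculated relative to untreated or diluent wells.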

[15] = Toxicity in po dosed rat; format: organism-based; details: in vivo
[16] = Cytotoxicity against mouse L929 cells assessed as survival rate at 25 to 250 uM after 72 hrs by trypan blue assay; format: cell-based; details: read-out: Survival
Method in brief: as §2

Leishmania infantum [17] = assay: Antileishmanial activity against Leishmania infantum promastigotes; format: functional, organism-based
Leishmania infantum [18] = assay: Antileishmanial activity against Leishmania infantum promastigotes infected in ICR (CD1) mouse assessed as reduction in parasite load in spleen at 200 mg/kg, po dosed daily starting 28 days after infection for 14 days by real-time PCR co-treated with 104 mg Sb'v/kg/day, ip meglumine antimoniate for 14 days; format: functional, organism-based
Method in brief: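 Female 4–6-week-old Balb/c mice received 10^7 stationary-phase L. infantum promastigotes ip, in groups of seven. From day 28 they were dosed orally each day for 14 days in olive oil; meglumine antimoniate 104 mg SbV/kg was given ip. Spleen and liver load was measured by L. infantum-specific qPCR in triplicate against a calibration curve, as parasites/mg, and reduction was taken versus untreated mice.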

Leishmania infantum [19] = assay: Antileishmanial activity against Leishmania infantum MHOM/ES/2007/DP532JFJ infected in mouse BMDM cells assessed as reduction in intracellular amastigotes after 48 hrs; format: functional, organism-based
Method in brief: as §6

[20] = Cytotoxicity against mouse J774.G8 cells assessed as reduction in cell viability incubated for 24 hrs by MTT assay; format: cell-based
Leishmania infantum [21] = assay: Antileishmanial activity against Leishmania infantum promastigotes infected in Balb/c mouse assessed as parasite load in liver at 200 mg/kg, po dosed daily starting 28 days after infection for 14 days by real-time PCR
[22] = Cytotoxicity against ICR(CD1) BMDM assessed as survival rate at 25 to 250 uM after 72 hrs by trypan blue assay; details: mouse
Method in brief: as §2

Leishmania donovani [23] = assay: Antileishmanial activity against Leishmania donovani MHOM/IN/00/LEM138 infected in mouse BMDM cells assessed as reduction in infection at 150 uM after 48 hrs; format: functional; details: MHOM/IN/00/LEM138, BMDM
Method in brief: as §7

[24] = (§8) Selectivity index, ratio of CC50 for mouse L929 cells to IC50 for Leishmania infantum MHOM/ES/2007/DP532JFJ; format: functional
[25] = Cytotoxicity against mouse L929 cells assessed as survival rate at 1000 uM after 72 hrs by trypan blue assay; format: cell-based; details: read-out: Survival
Method in brief: as §2

L929 [26] = assay: as §1; format: functional
Leishmania infantum [27] = assay: Antileishmanial activity against Leishmania infantum promastigotes infected in ICR (CD1) mouse assessed as reduction in parasite load in spleen at 104 mg Sb'v/kg, ip treated 28 days after infection for 14 days by real-time PCR relative to control; format: functional, organism-based
Leishmania infantum [28] = assay: Antileishmanial activity against Leishmania infantum promastigotes infected in ICR (CD1) mouse assessed as parasite load in liver at 104 mg Sb'v/kg, ip dosed daily starting 28 days after infection for 14 days by real-time PCR; format: functional, organism-based
Leishmania infantum [29] = assay: Antileishmanial activity against Leishmania infantum promastigotes infected in ICR (CD1) mouse assessed as reduction in parasite load in liver at 104 mg Sb'v/kg, ip dosed daily starting 28 days after infection for 14 days by real-time PCR relative to control; format: functional, organism-based
Leishmania infantum [30] = assay: Antileishmanial activity against Leishmania infantum promastigotes infected in ICR (CD1) mouse assessed as parasite load in spleen at 104 mg Sb'v/kg, ip dosed daily starting 28 days after infection for 14 days by real-time PCR; format: functional, organism-based
L929 [31] = assay: as §8; format: functional
L929 [32] = assay: as §4; format: cell-based; details: l929, 72 h
Method in brief: as §5

[33] = Leishmania donovani, MHOM/IN/00/LEM138, BMDM, 48 h
[34] = Leishmania infantum, MHOM/ES/2007/DP532JFJ, BMDM, 48 h

With `CC(C)=CCC[C@@](C)(O)[C@@H]1CC=C(C)CC1` the inhibition (Leishmania infantum [1]) was “Active”, the Activity (Mus musculus [2]) was “Non-toxic” and the “Ratio CC50/IC50” value [3] was over 25. The Activity (Mus musculus [4]) was “Non-toxic”, the inhibition (Leishmania infantum [5]) was “Active” and the inhibition (Leishmania infantum [6]) was “Active”. The viability at 72 h, 500 µM [7] was 86.7%, the Activity (Mus musculus [8]) was “Non-toxic” and the Activity (Mus musculus [9]) was “Non-toxic”. For the same compound, the Activity (Mus musculus [10]) was “Non-toxic”, the pIC50 (Leishmania amazonensis) was 4.32 and the CC50 [11] was over 150 µM. It also gave a CC50 at 72 h [12] of over 1000 µM, a pIC50 (Leishmania donovani [13]; [33]) of 4.40 and an inhibition at 150 µM (Leishmania infantum [14]) of 85%. It also gave an LD50 [15] of 14000 mg/kg, a viability at 72 h, up to 250 µM [16] of 100% and a pIC50 (Leishmania infantum [17]) of 4.31. The inhibition (Leishmania infantum [18]) was “inactive”, the pIC50 (Leishmania infantum [19]; [34]) was 4.24 and the CC50 at 24 h [20] was 452 µM. The inhibition (Leishmania infantum [21]) was “Active”, the Activity [22] was “Non-toxic” and the inhibition at 150 µM (Leishmania donovani [23]) was 89%. The “Ratio CC50/IC50” value [24] was over 17 and the viability at 72 h, 1000 µM [25] was 62.3%.
With `N=C(N)c1ccc(OCCCCCOc2ccc(C(=N)N)cc2)cc1.O=S(=O)(O)CCO` the “Ratio CC50/IC50” value [3] was 7, the CC50 at 72 h [12] was 6.1 µM and the pIC50 (Leishmania donovani [13]; [33]) was 6.06. The pIC50 (Leishmania infantum [19]; [34]) was 5.82 and the “Ratio CC50/IC50” value [24] was 4.
For “MEGLUMINE ANTIMONATE [listing 1 of 2 here]”, the Ratio CC50/IC50 (L929 [26]) was 3, the inhibition (Leishmania infantum [27]) was “inactive” and the inhibition (Leishmania infantum [28]) was “Active”. For the same compound, the Activity (Leishmania infantum [29]) was “Active”, the inhibition (Leishmania infantum [30]) was “Active” and the Ratio CC50/IC50 (L929 [31]) was 2.
With “MEGLUMINE ANTIMONATE [listing 2 of 2 here]” the CC50 (L929 [32]) was 273 µM, the pIC50 (Leishmania donovani [13]; bmdm) was 4.02 and the pIC50 (Leishmania infantum [19]; bmdm) was 3.84.
